Assay [1] concerns Pseudomonas aeruginosa. As to the kind of experiment: Antimicrobial activity against Pseudomonas aeruginosa WR5. Format: functional. The gist of the method: (§1)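 Strains grown from single colony 8 h at 37 °C in LB, diluted to OD600 0.05, incubated in LB alone or with 250−1500 μM compound. OD600 read at 6, 12 and 24 h, blank with matching inhibitor concentration subtracted. MIC50 averaged from three separate experiments.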

In assay [2] the test system is Pseudomonas aeruginosa. As to the kind of experiment: Antimicrobial activity against Pseudomonas aeruginosa FRD1. The class given is functional. The gist of the method:
as §1

In assay [3] the test system is Pseudomonas aeruginosa. As to the kind of experiment: Antimicrobial activity against Pseudomonas aeruginosa PAO1. The class given is functional. The gist of the method:
as §1

Assay [4] can be described thus: Binding affinity to Pseudomonas aeruginosa apo Heme oxygenase expressed in Escherichia coli BL21(DE3) assessed as decrease in tryptophan fluorescence. In a few lines: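 Apo-HemO held at 1 μM in 20 mM Tris-HCl (pH 7.5), titrated with inhibitor 0.05−500 μM. Excitation 295 nm, emission scanned 300−500 nm; fluorescence decrease at 330 nm used in 1/ΔA vs 1/[I] reciprocal plot, slope giving KD. Mean of three separate experiments.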

Assay [5] relates to Pseudomonas aeruginosa. As to the kind of experiment: Antimicrobial activity against Pseudomonas aeruginosa PAO1 infected in Caenorhabditis elegans glp-4(bn2) assessed as increase in host lifespan at 250 ug/ml. The class given is functional, organism-based. The gist of the method: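 Synchronized glp-4(bn2) young adults (30) exposed 12 h to P. aeruginosa PAO1 lawn on PGS agar (peptone, NaCl, glucose, 0.15 M sorbitol), washed in M9, reseeded on E. coli OP50 PGS-agar plates containing inhibitor. Viability scored daily; death taken as no response to touch. Average of three experiments.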

Assay [6] deals with Pseudomonas aeruginosa. The assay is described as follows: Antimicrobial activity against Pseudomonas aeruginosa PAO1 infected in Caenorhabditis elegans glp-4(bn2) assessed as reduction in CFU at 250 ug/ml by serial dilution method. Format: functional, organism-based. In a few lines:
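Infected worms (PAO1, 12 h on PGS agar) moved to E. coli OP50 plates with inhibitor; at 24, 48, 72 and 96 h, 10 live worms washed three times in M9 with 1 mM sodium azide, disrupted with 1.0 mm silicon carbide beads by vortexing 1 min, debris pelleted, lysate serially diluted and plated on PIA for cfu. Uninfected and untreated infected worms as controls.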

For assay [7], the system named is Pseudomonas aeruginosa. As to the kind of experiment: Binding affinity to Pseudomonas aeruginosa apo Heme oxygenase expressed in Escherichia coli BL21(DE3) assessed as shift in specific resonance at 4.2 mM after 2 hrs by chemical shift NMR analysis. In a few lines: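 15N-labeled apo-HemO at 1.2 mM (50 mM phosphate, 100 mM KCl, 95% H2O/5% D2O) with inhibitor at 0, 0.7, 1.05, 2.1 or 4.2 mM; inhibitor dissolved into protein 2 h at room temperature, centrifuged. 1H−15N TROSY-HSQC at 25 °C; combined shift Δppm = sqrt(ΔδHN² + (0.2·ΔδN)²).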

For assay [8], the system named is Pseudomonas aeruginosa. The assay is described as follows: Binding affinity to Pseudomonas aeruginosa apo Heme oxygenase expressed in Escherichia coli BL21(DE3) after 4 hrs by STD-NMR analysis. The gist of the method:
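STD-NMR at 25 °C, 500 MHz: inhibitor-saturated solution (50 mM sodium phosphate, 100 mM NaCl, D2O, pH 7.4, stood about 4 h, centrifuged) mixed with 3−4 μM HemO; inhibitor about 5 mM by TSP reference. Selective saturation 2 s via 50 ms Gaussian pulses; repeated with 10 s interscan delay. Strongest-saturated proton set to 100%.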

In brackets after ≈: the same amount, converted by molar mass. Activity calls are given as the source filed them. No cut-off for these calls is given here.

Take `O=C(O)/C=C/C(=O)Nc1ccc(Oc2ccccc2)cc1`: the MIC50 in assay [1] amounted to 800 µg/mL (≈ 2820 µM); in assay [2], 750 µg/mL (≈ 2650 µM); in assay [3] it was 1000 µg/mL (≈ 3530 µM). For the same compound, in assay [4], the Kd was 29.3 µM.
On to `CN(C)c1ccc(/C=N/NC(=N)N)cc1`, for which the outcome in assay [5], in assay [6], in assay [7] and in assay [8] was Active. The MIC50 in assay [1] worked out at 210 µg/mL (≈ 1020 µM); in assay [2], 190 µg/mL (≈ 926 µM); in assay [3] it was 250 µg/mL (≈ 1220 µM). Also, the dissociation constant (Kd) in assay [4] worked out at 31.2 µM.
For `O=C(O)/C=C/C(=O)Nc1ccc(Nc2ccccc2)cc1`, the result in assay [5], in assay [7] and in assay [8] was Active. Moreover, the MIC50 in assay [1] turned out to be 1100 µg/mL (≈ 3900 µM); in assay [2] it was 950 µg/mL (≈ 3370 µM); in assay [3], 1200 µg/mL (≈ 4250 µM). Also, the Kd in assay [4] stood at 18.4 µM.

By MIC50 is commonly meant an inhibitory concentration at the 50% level, which refers to growth in some studies and to a panel of isolates in others. A lower MIC50 goes with greater potency. Usually Kd stands for the free concentration of one partner at which half of the binding sites on the other are occupied at equilibrium, for simple one-to-one binding.

The values above are taken from ChEMBL document CHEMBL2331541, “Small molecule antivirulents targeting the iron-regulated heme oxygenase (HemO) of P. aeruginosa” (J Med Chem, 2013).
